CYP2C19 inh = inhibitors of human CYP2C19; P33261; CYP2C19 Supersomes, luciferin-H EGE luminescence, 30 min; inhibition, % at 5 µM; 96,000 compounds, 21% hits; AID 778;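 active means CYP2C19 inhibition above a set limit at 5 µM in the primary screen, cut at about 50% in these data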;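 further: plate controls were negative control wells for no effect and 2.5 mM tranylcypromine positive control for full effect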
CYP2C19 activ = activators of human cytochrome P450 2C19; recombinant CYP2C19, luciferin-H EGE luminescence; active compounds read high; 0 = fully inhibited enzyme, 1 = untreated enzyme; activation factor at 5 µM; AID 1025; 96,000 tested, under 10 active;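 active means activation factor of at least 2 at 5 µM in the primary screen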;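 further: 0 = wells with 2.5 mM tranylcypromine and 1 = vehicle-only wells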
CYP2C9 inh = human CYP2C9 inhibition. P11712. CYP2C9 Supersomes, luciferin-H conversion, luminescence. inhibition, % at 5 µM. 96,000 compounds, 20% hits. AID 777;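 active means blocking of liver enzyme CYP2C9 beyond about 50% at 5 µM, limit read from the data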
Cav32 inh = human Cav3.2 channel inhibition, primary screen; B-score at 10 µM; Cav3.2-expressing cells, Fluo-4 calcium fluorescence FDSS; active compounds read low; 100,000 compounds, 4% hits; AID 449739;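 active means single-dose well whose peak fluorescence ratio is a statistical outlier from its plate by either plate-standardised score or position-corrected B-score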
Target sequence (O95180 whole entry, looked up): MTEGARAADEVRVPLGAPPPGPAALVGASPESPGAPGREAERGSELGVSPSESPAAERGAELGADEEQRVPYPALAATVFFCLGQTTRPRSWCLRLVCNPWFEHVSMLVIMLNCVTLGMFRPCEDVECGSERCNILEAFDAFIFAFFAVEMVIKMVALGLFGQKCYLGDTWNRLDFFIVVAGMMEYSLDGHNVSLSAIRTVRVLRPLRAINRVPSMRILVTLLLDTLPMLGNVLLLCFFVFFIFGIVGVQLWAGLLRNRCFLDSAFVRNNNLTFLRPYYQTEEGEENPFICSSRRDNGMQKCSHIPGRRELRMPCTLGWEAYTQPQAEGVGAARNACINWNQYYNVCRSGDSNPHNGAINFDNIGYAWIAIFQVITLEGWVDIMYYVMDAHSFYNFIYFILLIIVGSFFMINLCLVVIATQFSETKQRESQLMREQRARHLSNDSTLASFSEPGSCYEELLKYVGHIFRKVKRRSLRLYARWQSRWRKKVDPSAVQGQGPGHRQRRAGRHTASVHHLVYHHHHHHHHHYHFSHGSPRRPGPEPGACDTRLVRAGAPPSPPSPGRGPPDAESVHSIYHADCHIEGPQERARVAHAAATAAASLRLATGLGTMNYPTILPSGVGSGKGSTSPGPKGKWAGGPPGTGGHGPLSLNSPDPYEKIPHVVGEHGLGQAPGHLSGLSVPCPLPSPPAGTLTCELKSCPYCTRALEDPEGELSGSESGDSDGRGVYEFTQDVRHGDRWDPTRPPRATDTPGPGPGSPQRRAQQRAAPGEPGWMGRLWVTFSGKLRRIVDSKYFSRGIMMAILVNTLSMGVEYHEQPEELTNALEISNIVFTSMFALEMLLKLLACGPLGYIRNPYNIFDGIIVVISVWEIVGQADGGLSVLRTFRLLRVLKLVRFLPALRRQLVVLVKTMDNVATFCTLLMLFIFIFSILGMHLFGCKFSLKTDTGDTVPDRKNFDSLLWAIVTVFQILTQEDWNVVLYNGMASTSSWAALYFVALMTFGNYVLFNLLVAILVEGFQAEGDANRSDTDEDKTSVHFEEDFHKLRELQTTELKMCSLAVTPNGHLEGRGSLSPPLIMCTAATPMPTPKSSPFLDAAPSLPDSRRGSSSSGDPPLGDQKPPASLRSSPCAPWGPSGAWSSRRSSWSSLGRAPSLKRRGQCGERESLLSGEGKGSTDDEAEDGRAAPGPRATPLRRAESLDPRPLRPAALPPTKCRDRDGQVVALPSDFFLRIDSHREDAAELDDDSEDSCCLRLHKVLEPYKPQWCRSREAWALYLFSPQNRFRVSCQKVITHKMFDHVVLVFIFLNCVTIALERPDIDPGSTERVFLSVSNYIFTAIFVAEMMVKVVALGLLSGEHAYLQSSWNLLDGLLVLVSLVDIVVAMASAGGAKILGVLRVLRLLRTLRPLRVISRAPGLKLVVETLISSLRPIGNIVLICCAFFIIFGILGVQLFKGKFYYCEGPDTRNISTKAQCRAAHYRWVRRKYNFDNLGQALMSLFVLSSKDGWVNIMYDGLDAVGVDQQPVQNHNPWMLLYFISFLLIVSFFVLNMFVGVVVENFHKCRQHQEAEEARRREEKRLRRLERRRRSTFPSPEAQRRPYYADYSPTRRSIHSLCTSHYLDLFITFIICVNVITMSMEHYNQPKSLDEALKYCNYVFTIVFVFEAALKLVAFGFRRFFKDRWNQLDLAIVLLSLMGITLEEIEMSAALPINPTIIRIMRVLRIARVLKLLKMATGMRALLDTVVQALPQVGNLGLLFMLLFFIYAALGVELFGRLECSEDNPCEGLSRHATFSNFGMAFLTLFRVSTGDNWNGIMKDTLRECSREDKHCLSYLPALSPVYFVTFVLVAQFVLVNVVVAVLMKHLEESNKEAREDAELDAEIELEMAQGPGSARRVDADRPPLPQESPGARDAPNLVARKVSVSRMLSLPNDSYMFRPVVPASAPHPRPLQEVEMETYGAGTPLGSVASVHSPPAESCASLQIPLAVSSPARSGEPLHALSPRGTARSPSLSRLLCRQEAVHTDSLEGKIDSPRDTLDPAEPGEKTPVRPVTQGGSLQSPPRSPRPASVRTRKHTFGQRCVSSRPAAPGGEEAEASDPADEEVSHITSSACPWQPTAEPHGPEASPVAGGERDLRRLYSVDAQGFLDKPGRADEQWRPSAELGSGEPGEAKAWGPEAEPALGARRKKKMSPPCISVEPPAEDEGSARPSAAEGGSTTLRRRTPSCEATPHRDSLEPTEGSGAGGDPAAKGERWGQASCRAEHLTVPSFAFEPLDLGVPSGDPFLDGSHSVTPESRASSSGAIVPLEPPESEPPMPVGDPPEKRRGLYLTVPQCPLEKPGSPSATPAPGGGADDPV
Rev-RRE block = disrupts HIV-1 Rev binding to RRE RNA; P05866; AID 704; inhibition, % at 8 µM; 97,000 compounds, 0.79% hits; Rev peptide-RRE RNA binding, FRET;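 active means inhibition above the screen-wide mean plus 3 SD, cut at about 35% in these data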;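 further: 0% = median DMSO wells and 100% = median Neomycin B control wells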
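assay system = Cy5-tagged RRE RNA duplex with fluorescein-tagged Rev peptide | incubation = 5 + 15 min at 25 °C | also added = labelled Rev peptide | measure = % inhibition of FRET ratio versus controls | benchmarks = DMSO wells as 0% and neomycin B wells as 100% inhibition | measured by = FRET fluorescence readout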
CYP2C9 act = increases human cytochrome P450 2C9 activity; P11712; recombinant CYP2C9, luciferin-H conversion, luminescence; active compounds read high; factor 1 = untreated enzyme, 0 = blocked; activation factor at 5 µM; 96,000 compounds, 1.4% hits; AID 1024;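 active means activation factor of 2 or more for CYP2C9 at a 5 µM dose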;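 further: 0 = sulfaphenazole-blocked wells and 1 = vehicle-only wells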
* marks the source's active call; other numbers are inactive results. A selection: hits, their analogues and other compounds. The true share with any hit is near 27%.

`Clc1ccccc1CSc1nnc(-c2ccccn2)n1Cc1ccco1` gave CYP2C19 inh 0, CYP2C19 activ 1, CYP2C9 inh 7, Cav32 inh -3.1, Rev-RRE block 8 and CYP2C9 act 0.9.
`Cc1ccc(-c2nc3sc4c(N)ncnc4c3c3c2CCCC3)cc1` gave CYP2C19 inh -1, CYP2C19 activ 1, CYP2C9 inh 11, Cav32 inh -0.91, Rev-RRE block 11 and CYP2C9 act 0.9.
`N#Cc1c(NC(=O)CSc2n[nH]c(Cc3ccccc3)n2)oc(-c2ccccc2)c1-c1ccccc1` gave CYP2C19 inh 91*, CYP2C19 activ 0.1, CYP2C9 inh 99*, Cav32 inh -6.4*, Rev-RRE block -1 and CYP2C9 act 0.
For CCOc1ccc(C2C(C(=O)c3ccco3)=C(O)C(=O)N2CCCn2ccnc2)cc1 (configuration not stated) the results were CYP2C19 inh 6, CYP2C19 activ 0.9, CYP2C9 inh 49, Cav32 inh 0.13, Rev-RRE block 2 and CYP2C9 act 0.5.
For Cc1cccc(C)c1NC(=O)C(C)c1ccc(-c2ccccc2)c(F)c1 (configuration not stated) the results were CYP2C19 inh 5, CYP2C19 activ 0.9, CYP2C9 inh 82*, Cav32 inh -4.3*, Rev-RRE block 17 and CYP2C9 act 0.2.
`Cc1c(Cl)cccc1Nc1nc(N)nc(CSc2ncccn2)n1` gave CYP2C19 inh 52*, CYP2C19 activ 0.5, CYP2C9 inh 67*, Cav32 inh 0.3, Rev-RRE block -3 and CYP2C9 act 0.3.
CCCS(=O)(=O)N1CCN(C(=O)CCC2CCCC2)CC1 was read as CYP2C19 inh 24, CYP2C19 activ 0.8, CYP2C9 inh -5, Cav32 inh 0.38, Rev-RRE block -1 and CYP2C9 act 1.1.
For COc1cccc(CN2CCN(CC(=O)Nc3ccccc3Cl)CC2)c1 the results were CYP2C19 inh 41, CYP2C19 activ 0.6, CYP2C9 inh 35, Cav32 inh -0.7, Rev-RRE block 0 and CYP2C9 act 0.6.
CCOC(=O)c1cc2sccc2n1CC(=O)c1ccc2c(c1)OCCO2 was read as CYP2C19 inh 93*, CYP2C19 activ 0.1, CYP2C9 inh 96*, Cav32 inh -1.2, Rev-RRE block 11 and CYP2C9 act 0.
For CN=C(Nc1ccc(C(=O)OC)cc1)SC1CC(=O)N(c2ccccc2F)C1=O (configuration not stated) the results were CYP2C19 inh 16, CYP2C19 activ 0.8, CYP2C9 inh 49, Cav32 inh -0.034, Rev-RRE block 5 and CYP2C9 act 0.5.
For CCOC(=O)Cn1c(=O)n(C2CCCC2)c(=O)c2ccccc21 the results were CYP2C19 inh 91*, CYP2C19 activ 0.1, CYP2C9 inh 77*, Rev-RRE block 4 and CYP2C9 act 0.2.
CN(CC(=O)NCCN1CCN(Cc2ccccc2)CC1)S(=O)(=O)c1cccc2nsnc12 was read as CYP2C19 inh -6, CYP2C19 activ 1.1, CYP2C9 inh -5, Cav32 inh 0.25, Rev-RRE block 2 and CYP2C9 act 1.1.
For COc1ccc(CNC(=O)c2cc(-c3ccco3)on2)cc1 the results were CYP2C19 inh 21, CYP2C19 activ 0.8, CYP2C9 inh 15, Cav32 inh -0.27, Rev-RRE block 5 and CYP2C9 act 0.9.
Screening COc1ccc(CCNC(=O)CCN2C(=O)COc3ccccc32)cc1OC returned CYP2C19 inh 82*, CYP2C19 activ 0.2, CYP2C9 inh 24, Cav32 inh 0.55 and CYP2C9 act 0.8.
For COc1ccc(OCCCC(=O)N2CCCc3ccccc32)cc1 the results were CYP2C19 inh 98*, CYP2C19 activ 0, CYP2C9 inh 83*, Cav32 inh -1.1, Rev-RRE block 10 and CYP2C9 act 0.2.
`COc1ccc(Br)cc1CNC(=O)CCc1nc(-c2ccc(C)cc2)no1` gave CYP2C19 inh 5, CYP2C19 activ 0.9, CYP2C9 inh 10, Rev-RRE block 15 and CYP2C9 act 0.9.
For COC(=O)c1ccc(CSc2nc3ccc(C)cc3[nH]2)o1 the results were CYP2C19 inh 93*, CYP2C19 activ 0.1, CYP2C9 inh 83*, Cav32 inh -0.31, Rev-RRE block 3 and CYP2C9 act 0.2.
Screening CCC(CC)C(=O)Nc1cccc(C(=O)NCc2ccco2)c1 returned CYP2C19 inh 23, CYP2C19 activ 0.8, CYP2C9 inh 33, Cav32 inh -1.8, Rev-RRE block 0 and CYP2C9 act 0.7.
`COc1cc(NS(=O)(=O)c2ccc(OC)c(C)c2C)c(OC)cc1Cl` gave CYP2C19 inh 99*, CYP2C19 activ 0, CYP2C9 inh 99*, Cav32 inh -7.4*, Rev-RRE block 10 and CYP2C9 act 0.
COC(=O)CCN1CCC(C(N)=O)CC1 was read as CYP2C19 inh 10, CYP2C19 activ 0.9, CYP2C9 inh 48, Cav32 inh -0.12, Rev-RRE block 4 and CYP2C9 act 0.5.
For COc1ccccc1-c1cc(C(=O)Nc2c(F)cc(F)cc2Br)no1 the results were CYP2C19 inh -3, CYP2C19 activ 1, CYP2C9 inh -9, Cav32 inh 0.22, Rev-RRE block -2 and CYP2C9 act 1.1.
CCOC(=O)N1CCC(NC(=O)CN2C(=O)CCSc3ccccc32)CC1 was read as CYP2C19 inh 12, CYP2C19 activ 0.9, CYP2C9 inh 8, Cav32 inh 1.1 and CYP2C9 act 0.9.
Screening CCC(C)NC(=O)c1c(C)cc(=O)oc1C (configuration not stated) returned CYP2C19 inh -13, CYP2C19 activ 1.1, CYP2C9 inh -21, Cav32 inh 0.12, Rev-RRE block 7 and CYP2C9 act 1.2.
Screening c1ccc(-c2nc(-c3ccncc3)no2)cc1 returned CYP2C19 inh 94*, CYP2C19 activ 0.1, CYP2C9 inh 23, Cav32 inh -0.00015, Rev-RRE block 10 and CYP2C9 act 0.8.
`Cc1c(C(=O)N2CCCC2)sc(NC(=O)c2cccs2)c1C#N` gave CYP2C19 inh 8, CYP2C19 activ 0.9, CYP2C9 inh 94*, Cav32 inh -0.021, Rev-RRE block 10 and CYP2C9 act 0.1.
Screening Cc1cc(C(=O)CN2C(=O)NC3(CCCCC3)C2=O)c(C)n1Cc1ccc2c(c1)OCO2 returned CYP2C19 inh 15, CYP2C19 activ 0.9, CYP2C9 inh 25, Cav32 inh -2.1, Rev-RRE block 6 and CYP2C9 act 0.8.
CCN(c1ccc2c(c1)OCO2)S(=O)(=O)c1cc(Br)cc2c1N(C(C)=O)CC2 was read as CYP2C19 inh 56*, CYP2C19 activ 0.4, CYP2C9 inh -43, Cav32 inh 0.64, Rev-RRE block 0 and CYP2C9 act 1.4.
COC(=O)COc1ccc(S(=O)(=O)NCc2ccco2)cc1 was read as CYP2C19 inh 60*, CYP2C19 activ 0.4, CYP2C9 inh 4, Cav32 inh -0.11, Rev-RRE block 10 and CYP2C9 act 1.
NC(=O)NC1NC(=O)NC1=O (configuration not stated) was read as Cav32 inh 0.58.

From PubChem BioAssay
